The nature of series [1]: Chemical stability at pH 1 after 4 hrs. It is filed as physicochemical. Particulars: buffer, read-out: Stability. In a few lines:
(§1)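 Compound at 0.01 mg/mL final in a 9:1 mix of aqueous buffer (pH 1.0, 4.5, 6.6 or 7.4) or simulated gastric fluid with acetonitrile, held at 37 °C in the autosampler. Injected every 4 h over 24 h onto C8 HPLC. Percent remaining from peak area at 304 nm, corrected by internal standard; products confirmed by LC/MS (-ESI).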

Series [2] is described as follows: Chemical stability at pH 4.5 after 4 hrs. It is filed as physicochemical. The settings on record: buffer, read-out: Stability. In a few lines:
as §1

A short description of series [3]: Chemical stability at pH 6.6 after 4 hrs. It is filed as physicochemical. Particulars: buffer, read-out: Stability. In a few lines:
as §1

Series [4] is described as follows: Chemical stability at pH 7.4 after 4 hrs. The class given is physicochemical. The settings on record: buffer, read-out: Stability. A digest of the protocol:
as §1

A short description of series [5]: Chemical stability in simulated gastric fluid after 4 hrs. It is filed as physicochemical. The settings on record: read-out: Stability. In a few lines:
as §1

Series [6] is filed under the species Rattus norvegicus. As to the kind of experiment: Half life in Sprague-Dawley rat plasma assessed as formation of perzinfotel. The class given is ADME. In a few lines:
(§2)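 Dissolved at 0.05 mg/mL in rat plasma and incubated at 37 °C for 0–24 h. Samples quenched with acetonitrile and centrifuged; supernatant diluted and run on HPLC. Parent and conversion products quantified by peak area at 304 nm, corrected by internal standard, and confirmed by LC/MS. Kinetics fitted to a two-step first-order model.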

A short description of series [7]: Half life in pH 8.5 buffer assessed as formation of perzinfotel. It is filed as physicochemical. A digest of the protocol:
(§3)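 Compound at a final 0.01 mg/mL in 9:1 pH 8.5 buffer or simulated intestinal fluid:acetonitrile, 37 °C. HPLC injections every 4 h over 24 h, with peak area at 304 nm corrected by internal standard and identities confirmed by LC/MS. Conversion kinetics fitted to a two-step first-order model to give rate constants, half-lives and Tmax of the hemiester.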

The nature of series [8]: Half life in simulated intestinal fluid assessed as formation of perzinfotel. It is filed as physicochemical. Particulars: simulated gi fluid. A digest of the protocol:
as §3

For series [9], the species on record is Rattus norvegicus. As to the kind of experiment: Tmax in Sprague-Dawley rat plasma assessed as formation of benzoic acid [2-(8,9-dioxo-2,6-diaza-bicyclo[5.2.0]non-1(7)-en-2-yl)-ethyl]-hydroxy-phosphinoyloxymethyl ester. It is filed as ADME. Particulars: in vitro. A digest of the protocol:
as §2

A short description of series [10]: Tmax in pH 8.5 buffer assessed as formation of benzoic acid [2-(8,9-dioxo-2,6-diaza-bicyclo[5.2.0]non-1(7)-en-2-yl)-ethyl]-hydroxy-phosphinoyloxymethyl ester. The class given is physicochemical. In a few lines: as §3
A short description of series [11]: Tmax in simulated intestinal fluid assessed as formation of benzoic acid [2-(8,9-dioxo-2,6-diaza-bicyclo[5.2.0]non-1(7)-en-2-yl)-ethyl]-hydroxy-phosphinoyloxymethyl ester. It is filed as physicochemical. Particulars: simulated gi fluid. A digest of the protocol: as §3
The next series addresses Glutamate NMDA receptor. As to the kind of experiment: Displacement of [3H]CGP-39653 from rat brain NMDA receptor. A digest of the protocol: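 Competitive displacement of [3H]CGP-39653 at the NMDA recognition site, using rat whole-brain membranes.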
A short description of series [12]: Tmax in Sprague-Dawley rat at 30 mg/kg, po. The class given is ADME, organism-based. More on the design: dose 30 mg/kg, route oral. Particulars: in vivo. A digest of the protocol: (§4)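 Male Sprague-Dawley rats fasted about 16 h, then dosed by oral gavage at 30 mg/kg as a suspension in 2% Tween-80/0.5% methylcellulose in water. Plasma sampled at 0–6 h (n = 2–3 per time point) and stabilized with acetic acid and KF. Samples acidified, extracted into n-butanol, and analysed by LC-MS.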

A short description of series [13]: Cmax in Sprague-Dawley rat at 30 mg/kg, po. It is filed as ADME, organism-based. More on the design: dose 30 mg/kg, route oral. The settings on record: in vivo. In a few lines:
as §4

A short description of series [14]: AUC (0 to 4 hrs) in Sprague-Dawley rat at 30 mg/kg, po. More on the design: time < 4 hr, dose 30 mg/kg, route oral. The class given is ADME, organism-based. The settings on record: plasma. A digest of the protocol: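 Male Sprague-Dawley rats given a single oral gavage dose, suspended in 2% Tween-80/0.5% methylcellulose in sterile water at 1 mL/kg. Plasma sampled at 0, 0.25, 0.5, 1, 2, 4 and 6 h; n = 2 at 0, 2, 4, 6 h and n = 3 at 0.25, 0.5, 1 h. Samples were stabilized with acetic acid/KF, acidified, extracted into n-butanol and quantified by LC/MS.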

Series [15] has as its system Brain. As to the kind of experiment: Biodistribution in Sprague-Dawley rat brain at 30 mg/kg, po after 0.167 hrs. It is filed as ADME, organism-based. More on the design: dose 30 mg/kg, route oral. Particulars: in vivo. In a few lines: (§5)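 Male Sprague-Dawley rats given [14C]-labelled compound by oral gavage (parent at 30 mg/kg, prodrug at 10 mg/kg). Blood, plasma and brain taken at 0.167, 0.5, 1, 4, 8 and 24 h (n = 3 rats/time point). Total radioactivity measured in each matrix. Metabolite profiles from HPLC with in-line radioactivity detection.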

Series [16] has as its system Blood. The series is described as follows: Biodistribution in Sprague-Dawley rat blood at 30 mg/kg, po after 0.5 hrs. The class given is ADME, organism-based. More on the design: dose 30 mg/kg, route oral. The settings on record: in vivo. A digest of the protocol:
as §5

Series [17] relates to Plasma. As to the kind of experiment: Biodistribution in Sprague-Dawley rat plasma at 30 mg/kg, po after 0.5 hrs. More on the design: dose 30 mg/kg, route oral. Particulars: in vivo. The class given is ADME, organism-based. In a few lines:
as §5

Series [18] has as its system Brain. The series is described as follows: Biodistribution in Sprague-Dawley rat brain at 30 mg/kg, po after 0.5 hrs. The class given is ADME, organism-based. More on the design: dose 30 mg/kg, route oral. The settings on record: in vivo. In a few lines:
as §5

In series [19] the target is T1, Glycine receptor subunit alpha-1 (Rattus norvegicus) (UniProt P07727).
T1 sequence (whole entry): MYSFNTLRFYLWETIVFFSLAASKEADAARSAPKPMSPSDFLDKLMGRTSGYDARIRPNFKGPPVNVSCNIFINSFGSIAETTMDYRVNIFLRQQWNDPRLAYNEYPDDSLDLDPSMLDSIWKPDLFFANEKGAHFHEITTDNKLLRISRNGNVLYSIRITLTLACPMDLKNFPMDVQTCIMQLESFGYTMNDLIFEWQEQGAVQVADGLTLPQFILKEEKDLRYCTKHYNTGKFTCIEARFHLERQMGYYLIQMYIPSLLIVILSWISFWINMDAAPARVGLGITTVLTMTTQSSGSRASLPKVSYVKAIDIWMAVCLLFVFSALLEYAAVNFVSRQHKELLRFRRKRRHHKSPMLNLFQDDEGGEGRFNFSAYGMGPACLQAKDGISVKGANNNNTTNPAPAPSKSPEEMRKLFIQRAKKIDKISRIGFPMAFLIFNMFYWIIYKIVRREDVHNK
As to the kind of experiment: Displacement of [3H]glycine from rat brain strychnine sensitive glycine receptor at 100 uM. A digest of the protocol: (§6)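 Inhibition of radioligand binding at 100 µM. [3H]glycine with rat whole-brain membranes, [3H]kainate with rat frontal cortex membranes, and [3H]AMPA with rat forebrain membranes.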
(Loss of bound radioactivity is the signal in a displacement assay; it reports binding, not function.)

The species named for series [20] is Rattus norvegicus. The series is described as follows: Displacement of [3H]kainic acid from kainate receptor in rat frontal cortex at 100 uM. The class given is tissue-based. A digest of the protocol: as §6
For series [21], the species on record is Rattus norvegicus. The series is described as follows: Displacement of [3H]AMPA from AMPA receptor in rat forebrain membrane at 100 uM. The class given is cell membranes. In a few lines:
as §6

Series [22] relates to Rattus norvegicus. As to the kind of experiment: Antinociceptive activity in Sprague-Dawley rat assessed as reversal of PGE2-induced thermal hypersensitivity at 100 mg/kg after 0.5 hrs. It is filed as functional, organism-based. More on the design: dose 100 mg/kg. In a few lines: (§7)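 Male Sprague-Dawley rats (200-250 g) fasted ~16 h and dosed orally in 2% Tween-80/0.5% methylcellulose (1 mL/kg) 0.5-48 h before intradermal PGE2 (0.1 mg in 50 µL). Tail-withdrawal latency was read 30 min later in water at 34-58 °C, with a 20 s cutoff. T10 from each rat's temperature-effect curve; within-subjects repeated-measures ANOVA, p < 0.05.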

For series [23], the species on record is Rattus norvegicus. The series is described as follows: Antinociceptive activity in Sprague-Dawley rat assessed as reversal of PGE2-induced thermal hypersensitivity after 0.5 hrs. It is filed as functional. In a few lines:
as §7

The nature of series [24]: Half life in Sprague-Dawley rat at 30 mg/kg, po. It is filed as ADME, organism-based. More on the design: dose 30 mg/kg, route oral. The settings on record: in vivo. A digest of the protocol:
as §4

Series [25] is described as follows: AUC (0 to last) in Sprague-Dawley rat at 30 mg/kg, po. The settings on record: plasma.
The test system of series [26] is Blood. The series is described as follows: Biodistribution in Sprague-Dawley rat blood at 10 mg/kg, po after 0.167 hrs. The settings on record: in vivo.
Series [27] concerns Plasma. As to the kind of experiment: Biodistribution in Sprague-Dawley rat plasma at 10 mg/kg, po after 0.167 hrs. Particulars: in vivo.

Calls of active or inactive are those of the source. Bounds are passed on as bounds.

With `O=C(OCOP(=O)(CCN1CCCNc2c1c(=O)c2=O)OCOC(=O)C1CCCCC1)C1CCCCC1`, the remaining at 4 h in [1] was 89%; in series [2] it was 99.4%; in [3] it was 95%; in series [4], 94.4%; in series [5], 91.6%.

Take `O=C(OCOP(=O)(O)CCN1CCCNc2c1c(=O)c2=O)c1ccccc1`: the t1/2 in the series filed under Rattus norvegicus [6] is 0.87 h; in [7], greater than 24 h; in [8], greater than 24 h. For the same compound, the Tmax in the series listed under Rattus norvegicus [9] was 0.19 h; in series [10] it was 9.14 h; in [11] it was 14.48 h. Further, at Glutamate NMDA receptor, the IC50 is 17 µM.

As to `CC(C)OC(=O)OCOP(=O)(CCN1CCCNc2c1c(=O)c2=O)OCOC(=O)OC(C)C`, the remaining at 4 h in series [1] is 100%; in [2] it was 100%; in series [3], 97.7%; in [4], 94.1%; in series [5] it was 100%.

As to `O=c1c2c(c1=O)N(CCP(=O)(O)O)CCCN2` [PERZINFOTEL], in [12], the Tmax is 0.5 h. The same compound registered a Cmax in series [13] of 218 ng/mL. This compound also had an AUC(0-t) at 4 h in [14] of 342 ng·h/mL. Also, the Drug uptake is given as 88% in the series with Brain [15]; 98% in the series on Blood [16]; 98% with Plasma [17]; 88% with Blood [26]; 88% with Plasma [27]. Further, the Activity in the series on Brain [18] turned out to be 98%; in series [19], 33%; in the series listed under Rattus norvegicus [20], 6%; in the series filed under Rattus norvegicus [21], 17%. The IC50 at Glutamate NMDA receptor worked out at 0.023 µM. In addition, in the series with Rattus norvegicus [22], the result was Active. For the same compound, in the series filed under Rattus norvegicus [23], the ED50 was 35 mg/kg. The same compound had a half-life in [24] of 1.3 h. Besides, the AUC(0-last) in [25] amounted to 342 ng·h/mL.

As usually defined, the Tmax is the time from dosing to the highest level. As usually defined, the IC50 is the concentration at which inhibition is half-maximal. A low value points to inhibition by little substance. As a reminder, the Cmax is the peak of the concentration-time curve. The term AUC(0-t) denotes the area under the concentration-time curve up to a stated or last time point. Higher therefore signals more exposure. Broadly, the ED50 is the dose at which the effect has come halfway, by size or by number of responders. Broadly, the half-life is the time needed for the level to fall by half in the phase considered.

Source of the values: ChEMBL document CHEMBL1143386, “Prodrugs of perzinfotel with improved oral bioavailability” (J Med Chem, 2009).
